Source: PubChem BioAssay (several laboratories)
Sampled rows, rich in hits. Any-hit rate of the full collection: about 3.5%.
ABCG2 block – blocks JC-1 efflux by human ABCG2 transporter; Q9UNQ0; inhibition, % at 6.6 µM; IgMXP3 cells, flow cytometry; actives 0.1% (n = 190,000);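 active = inhibition above 80%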;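 also: 0% = DMSO and 100% = nicardipine control wells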
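Test system: IgMXP3 cells (ABCG2) mixed with DDAO far-red-labelled CCRF-Adr cells (ABCB1). Reagent: JC-1 transporter substrate. Compound dosing: single test compound dose, 6.6 µM final. Times: 10 min compound exposure, 25 °C. Detection: flow cytometry of retained JC-1 fluorescence. Read-out basis: efflux inhibition in percent versus controls. Controls: nicardipine and DMSO wells.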
WT yeast gro inh – growth inhibition of WT yeast, mitochondrial fusion screen; actives 2.1% (n = 190,000); inhibition, % at 10 µM; mitochondrial fusion phenotypic screen, WT strain; in the data active = inhibition above about 58%; tested in S. cerevisiae
ABCB1 inh – human ABCB1 inhibition, ABCG2 as counter-screen | actives 0.067% (n = 190,000) | CCRF-Adr cells, JC-1 efflux, flow cytometry | inhibition, % at 6.6 µM | P08183; in the data active = inhibition above about 40%;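 also: 0% = vehicle and 100% = reference inhibitor; higher value means more JC-1 retained so stronger ABCB1 efflux block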
MEKK2mut PB1 HTS – signal of MEK5 binding to mutant human MEKK2 PB1 domain; percent response, % at 10 µM; actives 0.35% (n = 290,000); bead flow cytometry, Alexa488-MEK5 binding to MEKK2 mutant; in the data active = percent response above about 24%, passing the limit was not always enough
MEKK2wt PB1 HTS – raises or lowers MEK5 binding to wildtype human MEKK2 PB1 domain. binding response (% of control), % at 10 µM. actives 1.1% (n = 290,000). Q9Y2U5. bead flow cytometry, Alexa488-MEK5 binding to MEKK2 WT; actives lie on both sides; in the data active = binding response below about 67% or above about 130%
MEKK3 PB1 HTS – raises or lowers MEK5 binding to the human MEKK3 PB1 domain; actives 1.4% (n = 290,000); bead-based flow cytometry, Alexa488-MEK5 binding to MEKK3; actives lie on both sides; 0 = blocked by unlabeled MEK5, 100 = vehicle; AID 1529; Q99759; binding response (% of control), % at 10 µM;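 active = binding response more than 3 SD above or below the average of its plate-row segment, actives on both sides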;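 also: Alexa488 bead fluorescence after subtracting the streptavidin-only scavenger bead signal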
Target sequence (Q99759 whole entry, looked up, the tested form may be a part): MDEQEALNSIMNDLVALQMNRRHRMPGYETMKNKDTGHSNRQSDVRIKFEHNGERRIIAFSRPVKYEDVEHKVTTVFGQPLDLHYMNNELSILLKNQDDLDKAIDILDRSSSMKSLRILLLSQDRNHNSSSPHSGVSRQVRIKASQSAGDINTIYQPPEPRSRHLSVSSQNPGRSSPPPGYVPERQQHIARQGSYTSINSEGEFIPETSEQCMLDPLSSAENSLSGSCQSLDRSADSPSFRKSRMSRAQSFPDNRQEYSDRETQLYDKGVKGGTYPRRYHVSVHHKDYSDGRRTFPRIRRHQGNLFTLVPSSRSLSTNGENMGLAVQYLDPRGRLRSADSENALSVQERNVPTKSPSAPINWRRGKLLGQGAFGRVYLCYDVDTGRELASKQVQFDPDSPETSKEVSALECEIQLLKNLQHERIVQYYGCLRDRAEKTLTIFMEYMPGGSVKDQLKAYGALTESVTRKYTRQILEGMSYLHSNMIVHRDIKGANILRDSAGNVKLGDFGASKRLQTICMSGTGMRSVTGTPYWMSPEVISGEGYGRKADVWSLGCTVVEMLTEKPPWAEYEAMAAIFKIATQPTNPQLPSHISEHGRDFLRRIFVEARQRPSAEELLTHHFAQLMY
MEKK2wt confirm – raises or lowers MEK5 binding to wildtype human MEKK2, retest. actives 2.4% (n = 5,900). bead flow cytometry, Alexa488-MEK5 binding to MEKK2 WT; actives lie on both sides. shares compounds with MEKK3 PB1 HTS. binding response (% of control), % at 10 µM; in the data active = binding response below about 16% or above about 210%; inactive = in between
MEKK2mut-MEK5 – signal of MEK5 binding to mutant human MEKK2, retest; shares compounds with MEKK3 PB1 HTS; bead flow cytometry, Alexa488-MEK5 binding to MEKK2 mutant; percent response, % at 10 µM; actives 2% (n = 5,900); AID 1893; in the data active = percent response mostly above about 71%, no sharp cut-off; inactive = mostly below about 38%;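 also: higher means compound restores mutant binding toward wildtype level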
MEKK3 confirm – MEKK3-MEK5 PB1 inhibition, single concentration confirmation; shares compounds with MEKK3 PB1 HTS; bead flow cytometry, Alexa488-MEK5 binding to MEKK3; stronger effect = lower value; binding response (% of control), % at 10 µM; actives 1.8% (n = 5,900); AID 1894;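 active = binding response below 72% of control, or above a set upper limit, though filed actives all read lower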;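 also: 100% = DMSO only wells and 0% = binding blocked by excess unlabeled MEK5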
An asterisk follows results filed as active; . = not tested or not shown; + = active, no number; [ ] = dose if it differs, or a comment.

SMILES	ABCG2 block	WT yeast gro inh	ABCB1 inh	MEKK2mut PB1 HTS	MEKK2wt PB1 HTS	MEKK3 PB1 HTS	MEKK2wt confirm	MEKK2mut-MEK5	MEKK3 confirm
Cc1cccc(N2C(=O)C(Oc3ccc(Cl)cc3Cl)C2C(=O)O)c1C (stereo not drawn)	5.2	6.6	0.1	1.0	108.0	139.0*	108.0	10.0	104.0
O=C(/C=C/c1ccccc1)N1CCN(C(=O)c2ccco2)CC1	8.0	-9.4	0.7	9.0	119.0	69.0*[inhibitor]	91.0	-7.0	87.0
O=c1[nH]c(=S)n(-c2cccc(Cl)c2)c(O)c1/C=N/N1CCOCC1	.	.	.	7.0	113.0	111.0	.	.	.
O=C(COC(=O)c1ccccc1C(=O)c1ccc(Cl)cc1)NCc1ccccc1	24.8	6.3	2.4	21.0	124.0	103.0	.	.	.
CCOc1ccc(Nc2nc(NCC3CCCO3)c3ccccc3n2)cc1 (stereo not drawn)	18.1	57.3	9.2	-8.0	166.0*	103.0	170.0	14.0	100.0
Cc1ccc(-n2nc3c(c2NC(=O)/C=C\c2ccc4c(c2)OCO4)CSC3)c(C)c1	1.9	35.8	0.1	-7.0	83.0	72.0*[inhibitor]	98.0	-3.0	102.0
Cc1sc2nc(CN3CCOCC3)[nH]c(=S)c2c1C	0.5	-16.8	0.0	-3.0	95.0	95.0	.	.	.
CCCCC1=CC2=C(c3ccco3)C(=O)C(C)(OC(=O)c3ccc(OC)cc3)C(=O)C2=CN1Cc1ccc2c(c1)OCO2 (stereo not drawn)	.	.	.	1.0	138.0*	120.0	83.0	-9.0	87.0
CC1CCN(Cc2ccc(NC(=O)C3CCN(c4nnc(-n5cccc5)s4)CC3)cc2)CC1	2.9	12.0	0.8	78.0*	231.0*	105.0	186.0	62.0	108.0
O=C(Nn1c(O)c(C=C2N=c3ccccc3=N2)sc1=S)c1ccccc1	-1.2	0.8	-1.3	-39.0	17.0*[inhibitor]	65.0	52.0	-23.0	91.0
CCCC(=O)Nc1ccc2nc(SCC(=O)Nc3ccc(N4CCOCC4)c(Cl)c3)sc2c1	-0.8	13.5	-0.3	.	.	.	.	.	.
CCN1CCN(Cc2ccc(NC(=O)c3cc(NC(=O)c4cnnc5ccccc45)cc(OC)c3)cc2C(F)(F)F)CC1	.	.	.	21.0	142.0*	107.0	143.0	15.0	99.0
O=c1c(Cl)c(N2CCNCC2)cnn1C12CC3CC(CC(C3)C1)C2	0.8	-6.4	0.3	-11.0	95.0	102.0	.	.	.
Clc1ccc(OCCCNCc2ccccc2)c(Br)c1	0.6	35.9	0.5	22.0	153.0*	105.0	134.0	19.0	103.0
C=CCn1c(SCC(=O)NC2CCS(=O)(=O)C2)nnc1-c1cc2c(s1)CCC(CC)C2 (stereo not drawn)	9.0	-9.3	0.3	0.0	102.0	125.0	.	.	.
CCc1cc2cc(C)ccc2nc1SCC(=O)Nc1cc(C)on1	2.0	-12.9	0.2	2.0	95.0	128.0*	104.0	4.0	104.0
Cc1ccc(NC(=O)CCCN2C(=O)c3cccc4cccc(c34)C2=O)cc1	23.4	17.7	0.9	1.0	110.0	145.0*	100.0	1.0	104.0
COc1ccc(-c2cc(-n3c(C(F)(F)F)nc4ccccc43)n(CCC#N)n2)cc1	0.3	12.0	0.1	-7.0	86.0	82.0*[inhibitor]	98.0	-10.0	100.0
CCCCCNCc1ccc(Cl)cc1	1.4	-8.6	0.2	0.0	103.0	100.0	.	.	.
COc1ccc(NC(=O)NCc2ccccn2)cc1	0.9	-18.9	0.4	-3.0	101.0	107.0	.	.	.
COc1cc(/C=C2\CCc3ccccc3C2=O)cc(OC)c1OC	10.5	-1.3	2.4	3.0	106.0	105.0	.	.	.
CCOc1ccc(N/C=C\C(=O)c2ccc3c(c2)OCO3)cc1	2.6	-15.5	1.0	2.0	103.0	102.0	.	.	.
COCC(=O)N1CCC(Oc2ccc(C(=O)NCCc3ccncc3)cc2)CC1	20.0	-2.6	1.7	+	610.0*	128.0*	107.0	3.0	106.0
Cc1ccc(Nc2c(N)c(=O)oc3ccccc23)cc1	0.2	-13.7	-0.5	4.0	0.0*[inhibitor]	0.0*[inhibitor]	101.0	2.0	98.0
CCN(CC)CCCNC(=O)c1sc2nc(-c3ccc(F)cc3)cn2c1C	4.1	-4.7	-0.1	26.0	138.0*	120.0	109.0	6.0	103.0
SMILES	ABCG2 block	WT yeast gro inh	ABCB1 inh	MEKK2mut PB1 HTS	MEKK2wt PB1 HTS	MEKK3 PB1 HTS	MEKK2wt confirm	MEKK2mut-MEK5	MEKK3 confirm
Cc1ccc(NC(=S)NCCSc2ccc(Cl)cc2)cc1	6.8	25.1	0.1	-9.0	100.0	97.0	.	.	.
CC(NC(=O)/C=C/c1cnc2ccccc2n1)C12CC3CC(CC(C3)C1)C2 (stereo not drawn)	13.0	53.2	1.1	0.0	102.0	134.0*	97.0	0.0	104.0
CC1CC2(C)Oc3ccccc3CC2C(C)C1CNCCCN(C)C (stereo not drawn)	0.3	9.1	-0.5	21.0	139.0*	103.0	113.0	4.0	95.0
Cc1ccsc1CNC(=O)c1c(-c2ccccc2)noc1C	.	.	.	-3.0	96.0	99.0	.	.	.
COC(=O)C1C(c2ccc(OC)c(OC)c2)NC(c2ccc(OC)c(OC)c2)C(C(=O)OC)S1(=O)=O (stereo not drawn)	0.6	-3.0	0.3	3.0	98.0	99.0	.	.	.
Cn1nc(-c2ccc(Cl)cc2)c2cc(C(=O)NC3CC3)sc21	2.4	16.8	0.4	3.0	105.0	107.0	.	.	.
O=C1NNC(c2ccccc2)=N/C1=C\c1ccco1	.	.	.	-35.0	44.0*[inhibitor]	57.0	100.0	5.0	103.0
Cc1ccc(C(=O)CC(=O)c2ccc(C(C)(C)C)cc2)cc1	2.2	-1.2	0.5	-8.0	100.0	109.0	.	.	.
Cc1ccccc1C(=O)N1CCC(C(=O)NC2CCCC2)CC1	.	.	.	7.0	105.0	105.0	.	.	.
Cc1cc(C)nc(-n2ncc3c2CC(c2ccccc2C)CC3=O)n1 (stereo not drawn)	3.6	-0.9	0.9	0.0	103.0	137.0*	103.0	0.0	102.0
CC(C)CNC(=O)COC(=O)c1ccc(F)cc1Cl	4.0	-8.8	0.8	-10.0	83.0	73.0*[inhibitor]	106.0	7.0	108.0
CCC1(C)CC(c2nc(-c3ccc(OC)cc3)cs2)CCS1 (stereo not drawn)	10.4	50.8	0.3	10.0	114.0	99.0	.	.	.
CC/C(=C\C(=O)c1ccncc1)Nc1ccc(O)cc1	3.2	-0.5	0.2	25.0*	113.0	107.0	96.0	-10.0	98.0
